Calls of active or inactive are those of the source. No cut-off for these calls is given here.
How the values were obtained:
Mus musculus [1] = experiment: Protective index, ratio of TD50 for ip dosed albino CF1 mouse by rotarod test to ED50 for ip dosed albino CF1 mouse by 6 Hz psychomotor seizure test; assay type: functional
Outline: (§1)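 Protective index calculated as TD50/ED50, with TD50 and ED50 taken from the same species and dosing route.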

Mus musculus [2] = experiment: Anticonvulsant activity in albino CF1 mouse assessed as protection against subcutaneous metrazol-induced seizures at 300 mg/kg, ip after 0.5 hrs; assay type: functional, organism-based; design: dose 300 mg/kg
Outline: (§2)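 Mice dosed ip at 30, 100 or 300 mg/kg, then tested 0.5 h and 4 h after administration in the MES or scMet test. Protection was recorded as animals protected over animals tested. Neurotoxicity was recorded as motor impairment or sedation, as animals affected over animals tested.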

Mus musculus [3] = experiment: Protective index, ratio of TD50 for ip dosed albino CF1 mouse by rotarod test to ED50 for ip dosed albino CF1 mouse by maximal electroshock seizures test; assay type: functional; outline: as §1
Mus musculus [4] = experiment: Anticonvulsant activity in albino CF1 mouse assessed as protection against subcutaneous metrazol-induced seizures at 100 mg/kg, ip after 0.5 hrs; assay type: functional, organism-based; design: dose 100 mg/kg; outline: as §2
Rattus norvegicus [5] = experiment: Anticonvulsant activity in Sprague-Dawley albino rat assessed as protection against maximal electroshock-induced seizures at 30 mg/kg, po after 4 hrs; assay type: functional, organism-based; design: dose 30 mg/kg
Outline: (§3)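 Rats dosed orally. Anti-MES protection was scored as animals protected over animals tested at each time after dosing. Neurotoxicity was scored as motor impairment or sedation, as animals affected over animals tested.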

Rattus norvegicus [6] = experiment: Anticonvulsant activity in ip dosed Sprague-Dawley albino rat assessed as protection against pilocarpine-induced status epilepticus after 0.5 hrs; assay type: functional
Outline: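 Pilocarpine status epilepticus model in rats. Number and severity of convulsive seizures were observed behaviourally.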

Mus musculus [7] = experiment: Anticonvulsant activity in albino CF1 mouse assessed as protection against subcutaneous metrazol-induced seizures at 100 mg/kg, ip after 4 hrs; assay type: functional, organism-based; design: dose 100 mg/kg; outline: as §2
Rattus norvegicus [8] = experiment: Anticonvulsant activity in po dosed Sprague-Dawley albino rat assessed as protection against subcutaneous metrazol-induced seizures; assay type: functional
Outline: (§4)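 Quantitative testing: rats dosed orally or ip in MES and scMet tests, and mice dosed ip, including the 6 Hz (32 mA) psychomotor seizure test. ED50 and TD50 were reported in mg/kg with ranges in parentheses. Protective index was calculated as TD50/ED50.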

Mus musculus [9] = experiment: Anticonvulsant activity in albino CF1 mouse assessed as protection against maximal electroshock-induced seizures at 300 mg/kg, ip after 4 hrs; assay type: functional, organism-based; design: dose 300 mg/kg; outline: as §2
Rattus norvegicus [10] = experiment: Anticonvulsant activity in Sprague-Dawley albino rat assessed as protection against maximal electroshock-induced seizures at 30 mg/kg, po after 2 hrs; assay type: functional, organism-based; design: dose 30 mg/kg; outline: as §3
[11] = Neurotoxicity in po dosed Sprague-Dawley albino rat assessed as minimal motor impairment by rotarod test; assay type: toxicity, organism-based; conditions: in vivo
Outline: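 Rats dosed orally; 4 rats per time point after dosing. Neurotoxicity was scored as motor impairment or sedation and reported as number of animals affected over number tested.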

Rattus norvegicus [12] = experiment: Anticonvulsant activity in Sprague-Dawley albino rat assessed as protection against pilocarpine-induced status epilepticus at 130 mg/kg, ip administered 0 and 30 mins after status epilepticus onset
Rattus norvegicus [13] = experiment: Neurotoxicity in pilocarpine-induced status epilepticus Sprague-Dawley albino rat model assessed as minimal motor impairment at 100 mg/kg, ip after 4 hrs by rotarod test; assay type: toxicity, organism-based; design: dose 100 mg/kg, route intraperitoneal; conditions: in vivo
Mus musculus [14] = experiment: Anticonvulsant activity in ip dosed albino CF1 mouse assessed as protection against subcutaneous metrazol-induced seizures; assay type: functional; outline: as §4
Mus musculus [15] = experiment: Anticonvulsant activity in albino CF1 mouse assessed as protection against maximal electroshock-induced seizures at 30 mg/kg, ip after 0.5 hrs; assay type: functional, organism-based; design: dose 30 mg/kg; outline: as §2
Rattus norvegicus [16] = experiment: Neurotoxicity in pilocarpine-induced status epilepticus Sprague-Dawley albino rat model assessed as minimal motor impairment at 30 mg/kg, ip after 0.5 hrs by rotarod test; assay type: toxicity, organism-based; design: dose 30 mg/kg, route intraperitoneal; conditions: in vivo
Outline: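 Rat pilocarpine status epilepticus model: test carbamate given at 0 or 30 min after the first observed Racine stage 3 motor seizure, which marks SE onset. Neurotoxicity was scored within the same model.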

CCC(COC(N)=O)C(C)C (racemic)
Ratio TD50/ED50 (Mus musculus [1]): 4.4 | Activity (Mus musculus [2]): Active | Ratio TD50/ED50 (Mus musculus [3]): 1.5 | Activity (Mus musculus [4]): inactive | Activity (Rattus norvegicus [5]): inactive | ED50 (Rattus norvegicus [6]): 81 mg/kg | ED97 (Rattus norvegicus [6]): 114 mg/kg | Activity (Mus musculus [7]): inactive | ED50 (Rattus norvegicus [8]): 35 mg/kg | Activity (Mus musculus [9]): inactive | Activity (Rattus norvegicus [10]): inactive | TD50 [11]: > 500 mg/kg | Activity (Rattus norvegicus [12]): Active | Activity (Rattus norvegicus [13]): Non-toxic | ED50 (Mus musculus [14]): 120 mg/kg | Activity (Mus musculus [15]): inactive | Activity (Rattus norvegicus [16]): Non-toxic

Source: ChEMBL document CHEMBL2086252, “Syntheses and evaluation of anticonvulsant activity of novel branched alkyl carbamates” (J Med Chem, 2012)
